Test results reported in ChEMBL document CHEMBL1141034, “Optimization of the in vitro and in vivo properties of a novel series of 2,4,5-trisubstituted imidazoles as potent cholecystokinin-2 (CCK2) antagonists” (J Med Chem, 2005).
The source made the active and inactive calls. The rule behind the calls is not given here.

Key:
[1] = biological target: T1, Gastrin/cholecystokinin type B receptor (Mus musculus, UniProt P56481); experiment: Concentration required to inhibit the binding of 20 pM [125I]-BH-CCK-8S radioligand to mouse cortical membrane CCK2 receptor
T1 sequence (P56481 whole entry): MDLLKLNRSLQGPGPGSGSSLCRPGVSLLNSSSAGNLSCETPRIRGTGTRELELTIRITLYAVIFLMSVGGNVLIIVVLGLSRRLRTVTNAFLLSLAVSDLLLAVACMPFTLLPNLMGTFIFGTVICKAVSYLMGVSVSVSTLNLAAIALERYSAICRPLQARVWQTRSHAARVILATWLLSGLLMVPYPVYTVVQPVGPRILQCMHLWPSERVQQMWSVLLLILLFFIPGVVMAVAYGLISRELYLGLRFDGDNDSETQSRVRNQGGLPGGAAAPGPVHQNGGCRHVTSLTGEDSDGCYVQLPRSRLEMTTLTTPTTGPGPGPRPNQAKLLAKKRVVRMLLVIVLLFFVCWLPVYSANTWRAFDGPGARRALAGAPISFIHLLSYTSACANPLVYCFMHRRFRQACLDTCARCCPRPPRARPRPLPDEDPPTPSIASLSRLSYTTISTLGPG
Procedure, shortened: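 Mouse cerebral cortex homogenates. Competition with 20 pM [125I]BH-CCK-8S for CCK2 sites, reported as pKI. At least three separate experiments give ± SEM. Where only two experiments were run, no error is given (approximate SEM 0.1 log units).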

[2] = Lipophilicity was measured in octanol/buffer (pH 7.4); format: physicochemical
Procedure, shortened: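 log D from partition between octanol and buffer at pH 7.4, given ± error.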

[3] = biological target: T2, Gastrin/cholecystokinin type B receptor (Canis lupus familiaris, UniProt P30552); experiment: Concentration required to inhibit the binding of [125I]-BH-CCK-8S radioligand to canine gastric mucosa CCK2 receptor
T2 sequence (P30552 whole entry): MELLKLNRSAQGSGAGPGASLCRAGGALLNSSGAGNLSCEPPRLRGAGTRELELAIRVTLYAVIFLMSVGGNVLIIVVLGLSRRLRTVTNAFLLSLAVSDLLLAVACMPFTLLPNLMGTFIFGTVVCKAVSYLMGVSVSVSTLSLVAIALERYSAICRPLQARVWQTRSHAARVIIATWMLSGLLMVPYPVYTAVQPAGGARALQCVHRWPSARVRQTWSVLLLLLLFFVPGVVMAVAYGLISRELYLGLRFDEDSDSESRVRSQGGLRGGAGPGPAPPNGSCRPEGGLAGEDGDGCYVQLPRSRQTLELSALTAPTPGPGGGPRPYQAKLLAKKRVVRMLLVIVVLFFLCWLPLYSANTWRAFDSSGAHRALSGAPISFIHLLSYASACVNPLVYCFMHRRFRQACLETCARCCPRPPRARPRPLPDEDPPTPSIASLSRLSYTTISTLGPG
Procedure, shortened: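 Canine gastric mucosa. Competition with [125I]BH-CCK-8S for CCK2 binding sites, reported as pIC50 ± SEM.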

[4] = biological target: T3, Gastrin/cholecystokinin type B receptor (Canis lupus familiaris) (UniProt P30552); experiment: Percent inhibition (i.v., 1.0 mg/Kg) against dog CCK2 receptor
T3 sequence (whole entry): T2 sequence (P30552 whole entry)
Procedure, shortened: (§1)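 Conscious dogs given a bolus iv or intraduodenally during pentagastrin-stimulated acid secretion. Result is the peak percentage inhibition of acid output in the first four collection periods (1 h) after dosing, ± SEM, with the number of replicates stated.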

[5] = biological target: T4, Cholecystokinin receptor type A (Cavia porcellus, UniProt Q63931); experiment: Concentration required to inhibit the binding of 20 pM [125I]BH-CCK-8S radioligand to guinea pig pancreas CCK1 receptor
T4 sequence (Q63931 whole entry): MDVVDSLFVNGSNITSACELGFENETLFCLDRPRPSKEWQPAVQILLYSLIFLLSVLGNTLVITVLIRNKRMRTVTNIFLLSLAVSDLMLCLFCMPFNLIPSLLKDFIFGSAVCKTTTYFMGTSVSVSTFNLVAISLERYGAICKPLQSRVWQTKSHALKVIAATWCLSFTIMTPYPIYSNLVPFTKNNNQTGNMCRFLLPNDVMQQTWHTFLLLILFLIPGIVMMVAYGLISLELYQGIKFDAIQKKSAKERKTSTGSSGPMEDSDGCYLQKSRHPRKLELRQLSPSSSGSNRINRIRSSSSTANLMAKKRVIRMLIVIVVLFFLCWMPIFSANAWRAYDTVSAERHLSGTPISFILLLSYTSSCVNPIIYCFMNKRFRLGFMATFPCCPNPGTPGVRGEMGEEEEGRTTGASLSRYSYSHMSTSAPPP
Procedure, shortened: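 CCK1 sites on guinea pig pancreatic cells. Competition with 20 pM [125I]BH-CCK-8S, reported as pKI. At least three separate experiments give ± SEM. Where only two experiments were run, no error is given (approximate SEM 0.1 log units).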

[6] = biological target: T5, Gastrin/cholecystokinin type B receptor (Rattus norvegicus) (UniProt P30553); experiment: Antagonist activity against CCK2 receptor estimated from single shifts of pentagastrin concentration-effect curves in the isolated rat stomach; […]; format: functional, tissue-based
T5 sequence (whole entry): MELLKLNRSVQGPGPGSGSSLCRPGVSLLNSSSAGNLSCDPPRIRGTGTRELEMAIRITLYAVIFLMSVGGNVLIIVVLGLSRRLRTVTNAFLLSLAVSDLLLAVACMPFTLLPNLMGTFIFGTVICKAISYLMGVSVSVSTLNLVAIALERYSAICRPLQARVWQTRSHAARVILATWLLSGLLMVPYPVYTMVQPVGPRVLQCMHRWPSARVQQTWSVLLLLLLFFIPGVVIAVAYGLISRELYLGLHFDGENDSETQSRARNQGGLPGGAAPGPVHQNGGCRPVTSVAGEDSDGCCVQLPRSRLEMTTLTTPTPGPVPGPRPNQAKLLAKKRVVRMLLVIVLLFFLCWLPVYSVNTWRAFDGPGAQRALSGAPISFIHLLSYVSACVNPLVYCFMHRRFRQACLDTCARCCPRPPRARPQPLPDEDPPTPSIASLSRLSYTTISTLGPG

[7] = biological target: T3, Gastrin/cholecystokinin type B receptor (Canis lupus familiaris); experiment: Percent inhibition (i.d., 10.0 mg/Kg) against dog CCK2 receptor; procedure, shortened: as §1
[8] = biological target: T6, Gastrin/cholecystokinin type B receptor (Rattus norvegicus, UniProt P30553); experiment: Antagonist activity against CCK2 receptor estimated from single shifts of pentagastrin concentration-effect curves in the isolated rat stomach; format: functional, tissue-based; details: read-out: pA2 (converted)
T6 sequence (P30553 whole entry): T5 sequence (whole entry)

[9] = biological target: T3, Gastrin/cholecystokinin type B receptor (Canis lupus familiaris); experiment: Percent inhibition (i.v., 3.0 mg/Kg) against dog CCK2 receptor; procedure, shortened: as §1

| Compound | Ki [1] [nM] | Ki [5] [nM] | other results |
| --- | --- | --- | --- |
| CNc1cccc(NC(=O)c2[nH]c(-c3ccccc3C)nc2CCC23CC4CC(CC(C4)C2)C3)c1 | 11200 |  |  |
| Cc1cc(C)c(-c2nc(C(=O)Nc3cccc(C(=O)O)c3)c(COC34CC5CC(CC(C5)C3)C4)[nH]2)c(C)c1 | 13.8 | 537 | logD [2]: 3.02; IC50 [3]: 63.1 nM; inhibition [4]: 61% |
| Cc1ccccc1-c1nc(CCC23CC4CC(CC(C4)C2)C3)c(C(=O)Nc2ccc(N(C)C)c(C(=O)O)c2)[nH]1 |  | 794 |  |
| O=C(O)c1cccc(NC(=O)c2nc(C34CCC(CC3)CC4)[nH]c2COC23CC4CC(CC(C4)C2)C3)c1 | 27.5 | 776 |  |
| CC1(c2nc(C(=O)Nc3cccc(C(=O)O)c3)c(CCC34CC5CC(CC(C5)C3)C4)[nH]2)CCCCC1 |  | 562 |  |
| O=C(O)c1cccc(NC(=O)c2[nH]c(C34CCC(CC3)CC4)nc2CCC23CC4CC(CC(C4)C2)C3)c1 | 20.4 | 324 |  |
| CCCc1nc(C(=O)Nc2cccc(C(=O)O)c2)c(CCC23CC4CC(CC(C4)C2)C3)[nH]1 |  | 1120 |  |
| Cc1cc(C)c(-c2nc(C(=O)Nc3cccc(C(=O)O)c3)c(CCC34CC5CC(CC(C5)C3)C4)[nH]2)c(C)c1 | 26.9 | 724 |  |
| CC(C)(C)c1nc(C(=O)Nc2cccc(C(=O)O)c2)c(CCC23CC4CC(CC(C4)C2)C3)[nH]1 |  | 2880 |  |
| Cc1ccccc1-c1nc(C(=O)Nc2cccc(CC(=O)O)c2)c(CCC23CC4CC(CC(C4)C2)C3)[nH]1 |  | 398 | pA2 [6]: inactive |
| CC(C)c1nc(C(=O)Nc2cccc(C(=O)O)c2)c(CCC23CC4CC(CC(C4)C2)C3)[nH]1 |  | 1450 |  |
| Cc1ccccc1-c1nc(C(=O)Nc2cccc(C(=O)O)c2)c(CCC23CC4CC(CC(C4)C2)C3)[nH]1 |  | 661 |  |
| O=C(O)c1cccc(NC(=O)c2[nH]c(C3CCCC3)nc2CCC23CC4CC(CC(C4)C2)C3)c1 | 39.8 | 525 |  |
| O=C(O)c1cccc(NC(=O)c2[nH]c(C3CCCCCCCCCCC3)nc2CCC23CC4CC(CC(C4)C2)C3)c1 |  |  | pA2 [6]: inactive |
| O=C(O)c1cccc(NC(=O)c2[nH]c(C3CCCCC3)nc2CCC23CC4CC(CC(C4)C2)C3)c1 |  | 575 | logD [2]: 4.12; inhibition [7]: 46%; IC50 [3]: 29.5 nM; inhibition [4]: 40% |
| Cc1ccccc1-c1nc(C(=O)Nc2cccc(CCC(=O)O)c2)c(CCC23CC4CC(CC(C4)C2)C3)[nH]1 | 6.92 | 302 |  |
| O=C(O)c1cccc(NC(=O)c2cc(-c3ccccc3)[nH]c2CCC23CC4CC(CC(C4)C2)C3)c1 |  | 2090 | pA2 [6]: inactive |
| Cc1ccc(-c2nc(C(=O)Nc3cccc(C(=O)O)c3)c(CCC34CC5CC(CC(C5)C3)C4)[nH]2)c(C)c1 |  | 617 |  |

| Compound | Ki [1] [nM] | Ki [5] [nM] | other results |
| --- | --- | --- | --- |
| Cc1ccc(NC(=O)c2nc(-c3ccccc3C)[nH]c2CCC23CC4CC(CC(C4)C2)C3)cc1C(=O)O |  | 417 | Kb [8]: 33.1 nM |
| Cc1ccccc1-c1nc(C(=O)Nc2ccc(F)c(C(=O)O)c2)c(CCC23CC4CC(CC(C4)C2)C3)[nH]1 |  | 562 |  |
| Cc1cccc(C)c1-c1nc(C(=O)Nc2cccc(C(=O)O)c2)c(CCC23CC4CC(CC(C4)C2)C3)[nH]1 | 141 | > 10000 |  |
| Cc1ccccc1-c1nc(C(=O)Nc2cccc(C(=O)O)c2)c(CCC2CCCCC2)[nH]1 | 617 | 295 |  |
| Cc1ccc(NC(=O)c2[nH]c(C3(C)CCCCC3)nc2CCC23CC4CC(CC(C4)C2)C3)cc1C(=O)O | 3.31 |  | logD [2]: 4.91; inhibition [9]: 54%; IC50 [3]: 11.2 nM |
| O=C(O)c1cccc(NC(=O)c2nc(C3CCCCC3)[nH]c2COC23CC4CC(CC(C4)C2)C3)c1 | 13.5 | 562 | logD [2]: 2.73; IC50 [3]: 19.5 nM; inhibition [4]: 76% |
| O=C(O)c1cccc(NC(=O)c2cc(-c3ccc4ccccc4c3)[nH]c2CC2CCCCCC2)c1 |  | 3020 | pA2 [6]: inactive |
| O=C(O)c1cccc(NC(=O)c2[nH]c(C3CCCCCC3)nc2CCC23CC4CC(CC(C4)C2)C3)c1 |  | 126 |  |
| Cc1ccccc1-c1cc(C(=O)Nc2cccc(C(=O)O)c2)c(CCC23CC4CC(CC(C4)C2)C3)[nH]1 |  | 2190 | pA2 [6]: inactive |
| Cc1cc(C)c(-c2nc(C(=O)Nc3ccc(C)c(C(=O)O)c3)c(CCC34CC5CC(CC(C5)C3)C4)[nH]2)c(C)c1 | 3.02 | 123 | Kb [8]: 3.31 nM; logD [2]: 4.9; inhibition [9]: 76%; IC50 [3]: 39.8 nM |
| O=C(O)c1cccc(NC(=O)c2[nH]c(-c3ccc4ccccc4c3)nc2CC2CCCCCC2)c1 |  | 2510 | pA2 [6]: inactive |
| COc1ccc(NC(=O)c2[nH]c(-c3ccccc3C)nc2CCC23CC4CC(CC(C4)C2)C3)cc1C(=O)O |  |  | pA2 [6]: inactive |
| Cc1cccc(NC(=O)c2[nH]c(-c3ccccc3C)nc2CCC23CC4CC(CC(C4)C2)C3)c1 | > 100000 |  |  |
| Cc1ccccc1-c1nc(C(=O)Nc2cccc(C(=O)O)c2)c(CCC(C)C)[nH]1 | 8320 | 661 | Kb [8]: 26.3 nM |
| O=C(O)c1cccc(NC(=O)c2[nH]c(C3CC3)nc2CCC23CC4CC(CC(C4)C2)C3)c1 |  | 2340 |  |
| O=C(O)c1cccc(NC(=O)c2[nH]c(-c3ccccc3)nc2CCC23CC4CC(CC(C4)C2)C3)c1 | 316 | 1320 |  |
| Cc1ccccc1-c1nc(C(=O)Nc2cccc(C(=O)O)c2)c(CC23CC4CC(CC(C4)C2)C3)[nH]1 |  |  | pA2 [6]: inactive |
| COC(=O)c1cccc(NC(=O)c2[nH]c(-c3ccccc3C)nc2CCC23CC4CC(CC(C4)C2)C3)c1 | > 100000 |  |  |
